Measured values published in ChEMBL document CHEMBL4715736, “Identification of anticancer agents based on the thieno[2,3-b]pyridine and 1H-pyrazole molecular scaffolds” (2016).

Columns and labels:
Assay type in all cases: functional
SK-OV-3 = experiment: Growth inhibition of human SK-OV-3 cells incubated for 48 hrs by sulforhodamine B assay; details: for CC50: read-out: LC50 (the source's name)
Summary of the method: (§1)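 NCI DTP 60-line human tumour panel. Dose-response curves were run only for ligands active in the initial 10 µM screen. GI50 (concentration giving 50% of maximal inhibition of proliferation) and TGI (concentration giving total growth inhibition) were derived from these curves.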

MOLT-4 = experiment: Growth inhibition of human MOLT-4 cells assessed as cell growth at 0.01 uM incubated for 48 hrs by sulforhodamine B assay relative to control; details: read-out: Activity
OVCAR-3 [1] = experiment: Growth inhibition of human OVCAR-3 cells incubated for 48 hrs by sulforhodamine B assay; details: for CC50: read-out: LC50 (the source's name); summary of the method: as §1
786-0 = experiment: Growth inhibition of human 786-0 cells incubated for 48 hrs by sulforhodamine B assay; details: for CC50: read-out: LC50 (the source's name)
Summary of the method: (§2)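 NCI Developmental Therapeutics Program NCI60 panel. Compounds that were active in the 10 µM one-dose screen went on to dose–response testing. Growth at each concentration is expressed relative to untreated control (100%). GI50 (concentration giving 50% of maximal inhibition of proliferation) and TGI (concentration giving total growth inhibition) were derived from the curves.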

UO-31 [2] = experiment: Growth inhibition of human UO-31 cells assessed as cell growth at 0.01 uM incubated for 48 hrs by sulforhodamine B assay relative to control; details: read-out: Activity
HOP-92 = experiment: Growth inhibition of human HOP-92 cells incubated for 48 hrs by sulforhodamine B assay
Summary of the method: (§3)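 NCI60 panel at the NCI Developmental Therapeutics Program. Only compounds active in the 10 µM screen went to dose-response testing. GI50, the concentration giving 50% of maximal inhibition of proliferation, and TGI, the concentration giving total growth inhibition, were derived from the dose-response curves.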

T47D = experiment: Growth inhibition of human T47D cells assessed as cell growth at 0.1 uM incubated for 48 hrs by sulforhodamine B assay relative to control; details: read-out: Activity
U-251 = experiment: Growth inhibition of human U-251 cells assessed as cell growth at 100 uM incubated for 48 hrs by sulforhodamine B assay relative to control; details: read-out: Activity
IGROV-1 [3] = experiment: Growth inhibition of human IGROV-1 cells assessed as cell growth at 0.01 uM incubated for 48 hrs by sulforhodamine B assay relative to control; details: read-out: Activity
OVCAR-8 [4] = experiment: Growth inhibition of human OVCAR-8 cells assessed as cell growth at 0.01 uM incubated for 48 hrs by sulforhodamine B assay relative to control; details: read-out: Activity
HT-29 = experiment: Growth inhibition of human HT-29 cells assessed as cell growth at 0.1 uM incubated for 48 hrs by sulforhodamine B assay relative to control; details: read-out: Activity
UO-31 [5] = experiment: Growth inhibition of human UO-31 cells assessed as cell growth at 100 uM incubated for 48 hrs by sulforhodamine B assay relative to control; details: read-out: Activity
OVCAR-8 [6] = experiment: Growth inhibition of human OVCAR-8 cells assessed as cell growth at 0.1 uM incubated for 48 hrs by sulforhodamine B assay relative to control; details: read-out: Activity
SR = experiment: Growth inhibition of human SR cells incubated for 48 hrs by sulforhodamine B assay; summary of the method: as §1
MDA-MB-435 = experiment: Growth inhibition of human MDA-MB-435 cells incubated for 48 hrs by sulforhodamine B assay; details: for CC50: read-out: LC50 (the source's name); summary of the method: as §3
CAKI-1 = experiment: Growth inhibition of human CAKI-1 cells assessed as cell growth at 0.1 uM incubated for 48 hrs by sulforhodamine B assay relative to control; details: read-out: Activity; summary of the method: as §2
NCI-H460 = experiment: Growth inhibition of human NCI-H460 cells assessed as cell growth at 0.01 uM incubated for 48 hrs by sulforhodamine B assay relative to control; details: read-out: Activity
M14 [7] = experiment: Growth inhibition of human M14 cells assessed as cell growth at 1 uM incubated for 48 hrs by sulforhodamine B assay relative to control; details: read-out: Activity
A549 = experiment: Growth inhibition of human A549/ATCC cells assessed as cell growth at 0.01 uM incubated for 48 hrs by sulforhodamine B assay relative to control; details: read-out: Activity; summary of the method: as §2
IGROV-1 [8] = experiment: Growth inhibition of human IGROV-1 cells assessed as cell growth at 100 uM incubated for 48 hrs by sulforhodamine B assay relative to control; details: read-out: Activity
SN12C = experiment: Growth inhibition of human SN12C cells assessed as cell growth at 0.1 uM incubated for 48 hrs by sulforhodamine B assay relative to control; details: read-out: Activity
M14 [9] = experiment: Growth inhibition of human M14 cells assessed as cell growth at 100 uM incubated for 48 hrs by sulforhodamine B assay relative to control; details: read-out: Activity
UACC-257 = experiment: Growth inhibition of human UACC-257 cells assessed as cell growth at 0.1 uM incubated for 48 hrs by sulforhodamine B assay relative to control; details: read-out: Activity
TK-10 = experiment: Growth inhibition of human TK-10 cells assessed as cell growth at 0.01 uM incubated for 48 hrs by sulforhodamine B assay relative to control; details: read-out: Activity
OVCAR-3 [10] = experiment: Growth inhibition of human OVCAR-3 cells assessed as cell growth at 1 uM incubated for 48 hrs by sulforhodamine B assay relative to control; details: read-out: Activity
OVCAR-4 = experiment: Growth inhibition of human OVCAR-4 cells assessed as cell growth at 0.01 uM incubated for 48 hrs by sulforhodamine B assay relative to control; details: read-out: Activity
COLO 205 = experiment: Growth inhibition of human COLO 205 cells assessed as cell growth at 0.01 uM incubated for 48 hrs by sulforhodamine B assay relative to control; details: read-out: Activity; summary of the method: as §2
OVCAR-5 = experiment: Growth inhibition of human OVCAR-5 cells assessed as cell growth at 1 uM incubated for 48 hrs by sulforhodamine B assay relative to control; details: read-out: Activity
HCT-116 = experiment: Growth inhibition of human HCT-116 cells assessed as cell growth at 100 uM incubated for 48 hrs by sulforhodamine B assay relative to control; details: read-out: Activity
MDA-MB-468 = experiment: Growth inhibition of human MDA-MB-468 cells assessed as cell growth at 0.1 uM incubated for 48 hrs by sulforhodamine B assay relative to control; details: read-out: Activity
MCF7 = experiment: Growth inhibition of human MCF7 cells assessed as cell growth at 0.01 uM incubated for 48 hrs by sulforhodamine B assay relative to control; details: read-out: Activity
M14 [11] = experiment: Growth inhibition of human M14 cells assessed as cell growth at 0.1 uM incubated for 48 hrs by sulforhodamine B assay relative to control; details: read-out: Activity
LOX IMVI = experiment: Growth inhibition of human LOX IMVI cells assessed as cell growth at 0.01 uM incubated for 48 hrs by sulforhodamine B assay relative to control; details: read-out: Activity
UACC-62 = experiment: Growth inhibition of human UACC-62 cells assessed as cell growth at 0.01 uM incubated for 48 hrs by sulforhodamine B assay relative to control; details: read-out: Activity
NCI-H23 = experiment: Growth inhibition of human NCI-H23 cells assessed as cell growth at 0.1 uM incubated for 48 hrs by sulforhodamine B assay relative to control; details: read-out: Activity

Cc1ccc(NC(=O)c2sc3nc4c(cc3c2N)C(=O)CCC4)cc1C
GI50 (SK-OV-3): 0.534 µM
TGI (SK-OV-3): > 100 µM
CC50 (SK-OV-3): > 100 µM
growth at 0.01 µM (MOLT-4): 103%
GI50 (OVCAR-3 [1]): 0.343 µM
TGI (OVCAR-3 [1]): 1.4 µM
CC50 (OVCAR-3 [1]): > 100 µM
GI50 (786-0): 0.614 µM
TGI (786-0): > 100 µM
CC50 (786-0): > 100 µM
growth at 0.01 µM (UO-31 [2]): 81%
LC50 (concentration killing 50% of the starting cells) (HOP-92): > 100 µM
TGI (HOP-92): > 100 µM
growth at 0.1 µM (T47D): 97%
growth at 100 µM (U-251): -9%
growth at 0.01 µM (IGROV-1 [3]): 104%
growth at 0.01 µM (OVCAR-8 [4]): 97%
growth at 0.1 µM (HT-29): 104%
growth at 100 µM (UO-31 [5]): 16%
growth at 0.1 µM (OVCAR-8 [6]): 100%
GI50 (SR): 0.499 µM
LC50 (SR): > 100 µM
TGI (SR): 26.8 µM
GI50 (MDA-MB-435): 0.121 µM
TGI (MDA-MB-435): 0.322 µM
growth at 0.1 µM (CAKI-1): 91%
growth at 0.01 µM (NCI-H460): 102%
growth at 1 µM (M14 [7]): 22%
growth at 0.01 µM (A549): 100%
growth at 100 µM (IGROV-1 [8]): 10%
growth at 0.1 µM (SN12C): 96%
growth at 100 µM (M14 [9]): 4%
growth at 0.1 µM (UACC-257): 92%
growth at 0.01 µM (TK-10): 96%
growth at 1 µM (OVCAR-3 [10]): 3%
growth at 0.01 µM (OVCAR-4): 94%
growth at 0.01 µM (COLO 205): 101%
growth at 1 µM (OVCAR-5): 66%
growth at 100 µM (HCT-116): 8%
growth at 0.1 µM (MDA-MB-468): 83%
growth at 0.01 µM (MCF7): 89%
growth at 0.1 µM (M14 [11]): 86%
growth at 0.01 µM (LOX IMVI): 97%

CCc1cccc(C)c1NC(=O)c1sc2nc3c(cc2c1N)C(=O)CCC3
growth at 0.01 µM (MOLT-4): 98%
GI50 (OVCAR-3 [1]): 0.374 µM
TGI (OVCAR-3 [1]): 2.3 µM
CC50 (OVCAR-3 [1]): > 100 µM
GI50 (786-0): 0.542 µM
TGI (786-0): > 100 µM
CC50 (786-0): > 100 µM
growth at 0.01 µM (UO-31 [2]): 86%
GI50 (HOP-92): 0.446 µM
LC50 (concentration killing 50% of the starting cells) (HOP-92): > 100 µM
TGI (HOP-92): 70 µM
growth at 0.1 µM (T47D): 91%
growth at 100 µM (U-251): 4%
growth at 0.01 µM (IGROV-1 [3]): 101%
growth at 0.01 µM (UACC-62): 96%
growth at 0.01 µM (OVCAR-8 [4]): 99%
growth at 100 µM (UO-31 [5]): 12%
growth at 0.1 µM (OVCAR-8 [6]): 97%
GI50 (SR): 0.403 µM
LC50 (SR): > 100 µM
TGI (SR): ≥ 100 µM
GI50 (MDA-MB-435): 0.148 µM
CC50 (MDA-MB-435): > 100 µM
growth at 0.1 µM (CAKI-1): 91%
growth at 0.01 µM (NCI-H460): 101%
growth at 1 µM (M14 [7]): 17%
growth at 0.01 µM (A549): 96%
growth at 100 µM (IGROV-1 [8]): 8%
growth at 0.1 µM (SN12C): 92%
growth at 100 µM (M14 [9]): -17%
growth at 0.1 µM (UACC-257): 82%
growth at 1 µM (OVCAR-3 [10]): 10%
growth at 0.01 µM (OVCAR-4): 89%
growth at 0.01 µM (COLO 205): 96%
growth at 1 µM (OVCAR-5): 59%
growth at 100 µM (HCT-116): 4%
growth at 0.1 µM (NCI-H23): 100%
growth at 0.1 µM (MDA-MB-468): 91%
growth at 0.01 µM (MCF7): 83%
growth at 0.1 µM (M14 [11]): 92%
growth at 0.01 µM (LOX IMVI): 95%

CN1CCc2nc3sc(C(N)=O)c(N)c3c(-c3cccs3)c2C1
GI50 (SK-OV-3): 3.35 µM
TGI (SK-OV-3): > 100 µM
CC50 (SK-OV-3): > 100 µM
growth at 0.01 µM (MOLT-4): 99%
GI50 (OVCAR-3 [1]): 2.16 µM
TGI (OVCAR-3 [1]): 6.23 µM
CC50 (OVCAR-3 [1]): > 100 µM
GI50 (786-0): 4.41 µM
TGI (786-0): > 100 µM
CC50 (786-0): > 100 µM
growth at 0.01 µM (UO-31 [2]): 97%
GI50 (HOP-92): 3.16 µM
LC50 (concentration killing 50% of the starting cells) (HOP-92): > 100 µM
TGI (HOP-92): 9.16 µM
growth at 0.1 µM (T47D): 94%
growth at 100 µM (U-251): 7%
growth at 0.01 µM (IGROV-1 [3]): 111%
growth at 0.01 µM (UACC-62): 99%
growth at 0.01 µM (OVCAR-8 [4]): 106%
growth at 0.1 µM (HT-29): 104%
growth at 100 µM (UO-31 [5]): 6%
growth at 0.1 µM (OVCAR-8 [6]): 96%
GI50 (SR): 1.8 µM
LC50 (SR): > 100 µM
TGI (SR): 7.31 µM
GI50 (MDA-MB-435): 3.13 µM
TGI (MDA-MB-435): > 100 µM
CC50 (MDA-MB-435): > 100 µM
growth at 0.1 µM (CAKI-1): 82%
growth at 0.01 µM (NCI-H460): 109%
growth at 1 µM (M14 [7]): 115%
growth at 0.01 µM (A549): 99%
growth at 100 µM (IGROV-1 [8]): 9%
growth at 0.1 µM (SN12C): 93%
growth at 100 µM (M14 [9]): -27%
growth at 0.1 µM (UACC-257): 105%
growth at 0.01 µM (TK-10): 101%
growth at 1 µM (OVCAR-3 [10]): 87%
growth at 0.01 µM (OVCAR-4): 110%
growth at 0.01 µM (COLO 205): 105%
growth at 100 µM (HCT-116): 3%
growth at 0.1 µM (NCI-H23): 95%
growth at 0.1 µM (MDA-MB-468): 82%
growth at 0.01 µM (MCF7): 98%
growth at 0.1 µM (M14 [11]): 111%
growth at 0.01 µM (LOX IMVI): 97%
